# From ChEMBL document CHEMBL4359867, “Design, synthesis and biological evaluation of novel 4-anilinoquinazoline derivatives as hypoxia-selective EGFR and VEGFR-2 dual inhibitors” (Eur J Med Chem, 2019)
# Active and inactive are the calls of the source. The rule behind the calls is not given here.
# Assays:
# NCI-H446 [1] = assay: Antiproliferative activity against human NCI-H446 cells assessed as inhibition of cell growth at 0.5 uM in hypoxia condition (200 uM CoCl2) and under irradiation at 8 Gy for 24 hrs and measured after 24 hrs by CCK8 assay (reference value: 68.77%); type: functional
# A549 [2] = assay: Antiproliferative activity against human A549 cells assessed as inhibition of cell growth at 0.5 uM after 48 hrs under hypoxic condition (200 uM CoCl2) by CCk-8 assay relative to control (reference value: 59.94%); type: functional
# Procedure, shortened: (§1)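 RPMI-1640 with 10% fetal calf serum. Compounds dissolved in DMSO. Hypoxia produced chemically with cobalt(II) chloride; normoxic wells received no CoCl2. Viability read by CCK-8 (WST-8) at 450 nm, and inhibition ratio calculated against untreated control.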
# A549 [3] = assay: Antiproliferative activity against human A549 cells assessed as inhibition of cell growth at 0.5 uM in hypoxia condition (200 uM CoCl2) and under irradiation at 8 Gy for 24 hrs and measured after 24 hrs by CCK8 assay (reference value: 64.135%); type: functional
# [4] = molecular target: Vascular endothelial growth factor receptor 2 (Homo sapiens, UniProt P35968); assay: Inhibition of N-terminal GST-tagged human VEGFR2 cytoplasmic domain (790 to 1356 residues) expressed in baculovirus expression system using FAM-22 peptide as substrate incubated for 10 mins followed by substrate addition by caliper method
# Sequence of Vascular endothelial growth factor receptor 2 (P35968 whole entry, the tested form may be a part): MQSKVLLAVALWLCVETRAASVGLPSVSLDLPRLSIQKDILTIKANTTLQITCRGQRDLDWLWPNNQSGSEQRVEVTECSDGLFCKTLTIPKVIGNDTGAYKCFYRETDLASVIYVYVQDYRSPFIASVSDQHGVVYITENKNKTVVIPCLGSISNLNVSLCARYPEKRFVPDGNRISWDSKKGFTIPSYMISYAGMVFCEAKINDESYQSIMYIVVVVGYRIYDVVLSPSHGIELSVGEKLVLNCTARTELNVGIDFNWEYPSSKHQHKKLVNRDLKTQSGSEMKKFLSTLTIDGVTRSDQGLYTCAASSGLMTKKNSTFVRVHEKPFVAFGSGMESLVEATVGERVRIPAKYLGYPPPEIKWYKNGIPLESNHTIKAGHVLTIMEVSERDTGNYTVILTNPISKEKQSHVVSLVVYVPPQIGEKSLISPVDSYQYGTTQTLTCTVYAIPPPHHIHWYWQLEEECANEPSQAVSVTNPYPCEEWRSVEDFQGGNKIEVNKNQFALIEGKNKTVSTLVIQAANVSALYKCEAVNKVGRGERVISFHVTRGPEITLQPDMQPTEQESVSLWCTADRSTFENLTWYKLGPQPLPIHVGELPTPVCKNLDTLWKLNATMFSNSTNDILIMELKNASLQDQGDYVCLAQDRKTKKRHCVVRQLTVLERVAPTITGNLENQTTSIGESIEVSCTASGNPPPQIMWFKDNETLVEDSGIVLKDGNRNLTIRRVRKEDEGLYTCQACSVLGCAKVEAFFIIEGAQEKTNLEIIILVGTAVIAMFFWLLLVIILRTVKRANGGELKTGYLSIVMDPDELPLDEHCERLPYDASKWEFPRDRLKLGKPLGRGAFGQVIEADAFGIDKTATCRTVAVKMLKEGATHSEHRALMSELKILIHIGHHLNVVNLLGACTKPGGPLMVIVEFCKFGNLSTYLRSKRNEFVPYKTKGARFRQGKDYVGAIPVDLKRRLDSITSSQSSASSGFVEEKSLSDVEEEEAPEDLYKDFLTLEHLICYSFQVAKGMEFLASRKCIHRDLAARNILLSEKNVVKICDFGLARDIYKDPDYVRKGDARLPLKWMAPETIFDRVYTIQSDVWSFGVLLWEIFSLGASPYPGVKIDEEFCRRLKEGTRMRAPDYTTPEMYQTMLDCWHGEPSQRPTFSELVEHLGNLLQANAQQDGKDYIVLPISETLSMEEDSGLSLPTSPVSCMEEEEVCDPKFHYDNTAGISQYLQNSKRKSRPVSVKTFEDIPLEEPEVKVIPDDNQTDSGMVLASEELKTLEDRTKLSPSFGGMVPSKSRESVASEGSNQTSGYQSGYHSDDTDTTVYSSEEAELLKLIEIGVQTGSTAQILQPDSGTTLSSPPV
# Procedure, shortened: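 Compounds (DMSO stocks 40 μM–0.2 nM, ten levels) tested in duplicate. Enzyme preincubated with compound 10 min at room temperature, then FAM-P22 peptide/ATP added and incubated at 28 °C. Stopped with EDTA-containing buffer. IC50 obtained by four-parameter Hill fit; staurosporine as reference.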
# [5] = molecular target: Epidermal growth factor receptor (Homo sapiens, UniProt P00533); assay: Inhibition of N-terminal GST-tagged human EGFR cytoplasmic domain (669 to 1210 residues) expressed in baculovirus expression system using FAM-22 peptide as substrate incubated for 10 mins followed by substrate addition by caliper method
# Sequence of Epidermal growth factor receptor (P00533 whole entry, the tested form may be a part): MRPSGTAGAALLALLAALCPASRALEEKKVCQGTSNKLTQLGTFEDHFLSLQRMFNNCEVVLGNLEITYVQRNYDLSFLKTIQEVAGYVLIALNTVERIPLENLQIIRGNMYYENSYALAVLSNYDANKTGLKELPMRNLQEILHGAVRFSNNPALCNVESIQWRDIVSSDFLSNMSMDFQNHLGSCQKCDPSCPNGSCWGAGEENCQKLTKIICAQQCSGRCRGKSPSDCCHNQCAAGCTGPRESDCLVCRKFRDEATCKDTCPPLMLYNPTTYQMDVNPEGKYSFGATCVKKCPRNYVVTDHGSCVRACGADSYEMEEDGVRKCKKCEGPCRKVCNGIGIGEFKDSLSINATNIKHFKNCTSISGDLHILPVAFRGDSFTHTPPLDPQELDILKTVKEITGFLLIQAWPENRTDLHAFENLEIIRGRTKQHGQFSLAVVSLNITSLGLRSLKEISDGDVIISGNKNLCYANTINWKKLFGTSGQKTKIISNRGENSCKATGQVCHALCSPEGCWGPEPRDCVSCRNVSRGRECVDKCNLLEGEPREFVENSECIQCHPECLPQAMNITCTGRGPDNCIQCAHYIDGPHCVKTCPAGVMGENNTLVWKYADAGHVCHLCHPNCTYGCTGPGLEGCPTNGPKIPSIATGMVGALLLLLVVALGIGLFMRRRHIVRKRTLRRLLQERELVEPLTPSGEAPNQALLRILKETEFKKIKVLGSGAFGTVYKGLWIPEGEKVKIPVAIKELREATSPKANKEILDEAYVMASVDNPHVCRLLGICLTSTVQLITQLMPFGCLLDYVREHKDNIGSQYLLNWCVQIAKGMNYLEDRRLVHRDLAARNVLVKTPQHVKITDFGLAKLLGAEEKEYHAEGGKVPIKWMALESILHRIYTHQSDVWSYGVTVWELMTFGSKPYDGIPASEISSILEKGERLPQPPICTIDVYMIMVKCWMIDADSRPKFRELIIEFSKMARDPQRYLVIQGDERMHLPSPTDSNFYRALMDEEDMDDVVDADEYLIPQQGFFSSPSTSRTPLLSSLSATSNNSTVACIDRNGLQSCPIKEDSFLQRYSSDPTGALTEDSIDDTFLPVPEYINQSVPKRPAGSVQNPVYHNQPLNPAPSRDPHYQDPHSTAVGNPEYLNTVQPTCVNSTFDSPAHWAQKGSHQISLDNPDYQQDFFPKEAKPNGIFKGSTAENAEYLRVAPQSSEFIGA
# NCI-H446 [6] = assay: Antiproliferative activity against human NCI-H446 cells assessed as hypoxic sensitive enhancement ratio in presence of CoCl2; type: functional
# NCI-H446 [7] = assay: Antiproliferative activity against human NCI-H446 cells assessed as hypoxic sensitive enhancement ratio in presence of Cocl2 under irradiation; type: functional
# A549 [8] = assay: Antiproliferative activity against human A549 cells assessed as hypoxic sensitive enhancement ratio in presence of CoCl2; type: functional
# [9] = Cytotoxicity against human A549 cells assessed as inhibition of cell growth at 0.5 uM after 48 hrs under normoxic condition by CCk-8 assay relative to control; type: cell-based; procedure, shortened: as §1
# [10] = Cytotoxicity against human NCI-H446 cells assessed as inhibition of cell growth at 0.5 uM after 48 hrs under normoxic condition by CCk-8 assay relative to control; type: cell-based; procedure, shortened: as §1
# NCI-H446 [11] = assay: Antiproliferative activity against human NCI-H446 cells assessed as inhibition of cell growth at 0.5 uM after 48 hrs under hypoxic condition (200 uM CoCl2) by CCk-8 assay relative to control (reference value: 65.84%); type: functional; procedure, shortened: as §1
# A549 [12] = assay: Antiproliferative activity against human A549 cells assessed as hypoxic sensitive enhancement ratio in presence of Cocl2 under irradiation; type: functional
# A549 [13] = assay: Antitumour activity against human A549 cells xenografted in Balb/c mouse assessed as tumour growth inhibition at 50 mg/kg, po administered daily and measured at day 18 relative to control; type: functional; conditions: 432 h, read-out: TGI
# Procedure, shortened: (§2)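 Male BALB/c-nu mice carrying sc flank A549 xenografts (1 × 10^7 cells). Dosing began 6–7 days post-inoculation, with oral 5, 15 or 50 mg/kg daily for 18 days and 3 mice per group. Tumours measured by caliper on days 4, 6, 8, 11, 13, 15 and 18. TGI derived from volume change from dosing start relative to untreated controls.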
# A549 [14] = assay: Antitumour activity against human A549 cells xenografted in Balb/c mouse assessed as tumour growth inhibition at 15 mg/kg, po administered daily and measured at day 18 relative to control; type: functional; conditions: 432 h, read-out: TGI; procedure, shortened: as §2
# A549 [15] = assay: Antitumour activity against human A549 cells xenografted in po dosed Balb/c mouse assessed as tumour growth inhibition administered daily for 18 days and […]; type: functional, organism-based
# A549 [16] = assay: Antitumour activity against human A549 cells xenografted in Balb/c mouse assessed as tumour growth inhibition at 5 mg/kg, po administered daily and measured at day 18 relative to control; type: functional; conditions: 432 h, read-out: TGI; procedure, shortened: as §2
# A549 [17] = assay: Downregulation of VEGF expression in human A549 cells at 5 uM after 24 hrs under hypoxic condition by q-PCR analysis relative to control; type: functional
# A549 [18] = assay: Antitumour activity against human A549 cells xenografted in Balb/c mouse assessed as increase in tumour volume at 10 mg/kg, po administered daily and mesured after 7 days; type: functional, organism-based
# Procedure, shortened: (§3)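 Male BALB/c-nu mice, 1 × 10^7 A549 cells implanted sc in the flank. Dosing began seven days after implantation: 10 mg/kg oral, daily for 17 days, 5 mice per group, with a vehicle control group. Tumour size measured daily by caliper, with body weight and clinical signs also recorded daily. TGI calculated from volume changes relative to starting volumes versus control.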
# [19] = Toxicity in Balb/c mouse xenografted with human A549 cells assessed as effect on weight loss at 10 mg/kg, po measured up to 17 days; type: organism-based; conditions: in vivo, 408 h; procedure, shortened: as §3
# A549 [20] = assay: Antitumour activity against human A549 cells xenografted in Balb/c mouse assessed as tumour growth inhibition at 10 mg/kg, po administered daily and mesured at day 17 relative to control; type: functional; conditions: 408 h, read-out: TGI; procedure, shortened: as §3
# A549 [21] = assay: Downregulation of VEGF expression in human A549 cells at 5 uM after 24 hrs under normoxic condition by q-PCR analysis relative to control; type: cell-based; conditions: a549, 24 h
# [22] = Toxicity in Balb/c mouse xenografted with human A549 cells assessed as reduction in body weight at 10 mg/kg, po measured up to 8 days; type: organism-based; conditions: in vivo, 192 h; procedure, shortened: as §3
# [23] = Toxicity in Balb/c mouse assessed as weight loss at 100 mg/kg, po administered 5 times per week for 2 weeks; type: organism-based; conditions: in vivo, 336 h
# Procedure, shortened: (§4)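 Male BALB/c-nu mice dosed orally at 100 mg/kg, five times a week for two weeks with two days off each weekend. Clinical signs of toxicity and body weight monitored.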
# [24] = Toxicity in po dosed Balb/c mouse assessed as maximum tolerated dose administered 5 times per week for 2 weeks; type: organism-based; conditions: in vivo
# [25] = Toxicity in Balb/c mouse assessed as effect on clinical signs at 100 mg/kg, po administered 5 times per week for 2 weeks; type: organism-based; conditions: in vivo, 336 h; procedure, shortened: as §4
IC50 [4] [nM],IC50 [5] [nM],SMILES,inhibition (INH) (NCI-H446 [1]) [%],inhibition (INH) (A549 [2]) [%],inhibition (INH) (A549 [3]) [%],Ratio (NCI-H446 [6]),Ratio (NCI-H446 [7]),Ratio (A549 [8]),"inhibition at 48 h, 0.5 µM [9] [%]","inhibition at 48 h, 0.5 µM [10] [%]",inhibition (INH) (NCI-H446 [11]) [%],Ratio (A549 [12]),other results
217,4.95,COc1cc2c(Nc3ccc(Br)cc3F)ncnc2cc1OCCOCCOCCNC(=O)Cn1cnc([N+](=O)[O-])n1,84.92,74.36,80.36,1.08,0.91,1.2,16,20.4,78.81,0.9,–
67.8,–,COc1cc2c(Nc3ccc(Cl)c(Cl)c3F)ncnc2cc1OCCOCCNC(=O)Cn1cnc([N+](=O)[O-])n1,85,82.25,80.7,–,–,–,13.8,20.5,77.9,–,inhibition in vivo at 50 mg/kg (A549 [13]): 76.3%; inhibition in vivo at 15 mg/kg (A549 [14]): 63.9%; inhibition (A549 [15]): Dose-dependent effect; inhibition in vivo at 5 mg/kg (A549 [16]): 28.1%; fold change (FC) (A549 [17]): 0.0037; Activity (A549 [18]): Active; Activity [19]: Non-Toxic; inhibition in vivo at 10 mg/kg (A549 [20]): 49%; fold change (FC) (A549 [21]): 0.1833
184,18.5,COc1cc2c(Nc3ccc(C)c(Br)c3)ncnc2cc1OCCNC(=O)Cn1cnc([N+](=O)[O-])n1,–,–,–,–,–,–,–,–,–,–,–
517,48.1,COc1cc2c(Nc3ccc(F)cc3Cl)ncnc2cc1OCCNC(=O)Cn1cnc([N+](=O)[O-])n1,–,–,–,–,–,–,–,–,–,–,–
245,6.24,COc1cc2c(Nc3ccc(C)c(Br)c3)ncnc2cc1OCCOCCOCCNC(=O)Cn1cnc([N+](=O)[O-])n1,–,–,–,–,–,–,–,–,–,–,–
864,16.4,COc1cc2c(Nc3ccc(F)cc3)ncnc2cc1OCCOCCNC(=O)Cn1cnc([N+](=O)[O-])n1,80.58,72.53,76.94,1.13,0.86,1.25,8.43,11.1,78.7,0.86,–
1880,20,COc1cc2c(Nc3ccc(F)c(F)c3)ncnc2cc1OCCOCCOCCNC(=O)Cn1cnc([N+](=O)[O-])n1,–,–,–,–,–,–,–,–,–,–,–
–,–,COc1cc2c(Nc3ccc(Br)cc3F)ncnc2cc1OCC1CCN(C)CC1 [VANDETANIB],–,–,–,–,–,–,21.1,25.6,–,–,Activity [22]: Toxic
407,0.37,COc1cc2c(Nc3ccc(C)c(Br)c3)ncnc2cc1OCCOCCNC(=O)Cn1cnc([N+](=O)[O-])n1,80.1,65.39,69.18,1.08,0.86,1.15,5.48,18.6,77.71,0.8,–
–,–,COc1cc2/c(=N/c3ccc(Br)cc3F)nc[nH]c2cc1OCC1CCN(C)CC1 [VANDETANIB],82.02,67.26,81.44,–,–,–,–,–,77.67,–,Activity (A549 [18]): Active; inhibition in vivo at 10 mg/kg (A549 [20]): 62.1%
86.8,43.6,COc1cc2c(Nc3ccc(Br)cc3F)ncnc2cc1OCCNC(=O)Cn1cnc([N+](=O)[O-])n1,79.03,72.99,80.3,1.07,0.85,1.19,14.9,16.8,76.34,0.9,–
1100,3.7,COc1cc2c(Nc3ccc(F)c(F)c3)ncnc2cc1OCCOCCNC(=O)Cn1cnc([N+](=O)[O-])n1,–,–,–,–,–,–,–,–,–,–,–
2870,12.9,COc1cc2c(Nc3ccc(F)cc3Cl)ncnc2cc1OCCOCCOCCNC(=O)Cn1cnc([N+](=O)[O-])n1,–,–,–,–,–,–,–,–,–,–,–
1200,3.11,COc1cc2c(Nc3cccc(F)c3)ncnc2cc1OCCOCCNC(=O)Cn1cnc([N+](=O)[O-])n1,–,–,–,–,–,–,–,–,–,–,–
27.1,3.23,COc1cc2c(Nc3ccc(Br)cc3F)ncnc2cc1OCC1CCN(C(=O)Cn2cncc2[N+](=O)[O-])CC1,–,–,–,–,–,–,–,–,–,–,–
4080,20.8,COc1cc2c(Nc3ccc(F)cc3Cl)ncnc2cc1OCCOCCNC(=O)Cn1cnc([N+](=O)[O-])n1,83.35,69.01,77.88,1.14,0.89,1.17,10.3,13.9,80.31,0.89,–

SMILES,IC50 [4] [nM],IC50 [5] [nM],inhibition (INH) (NCI-H446 [1]) [%],inhibition (INH) (A549 [2]) [%],inhibition (INH) (A549 [3]) [%],Ratio (NCI-H446 [6]),Ratio (NCI-H446 [7]),Ratio (A549 [8]),"inhibition at 48 h, 0.5 µM [9] [%]","inhibition at 48 h, 0.5 µM [10] [%]",inhibition (INH) (NCI-H446 [11]) [%],Ratio (A549 [12]),other results
COc1cc2c(Nc3ccc(Br)cc3F)ncnc2cc1OCCOCCNC(=O)Cn1cnc([N+](=O)[O-])n1,36.8,5.9,88.66,75.86,86.41,1.17,0.93,1.32,6.75,18.9,84.37,0.96,Activity [23]: Non-Toxic; inhibition in vivo at 50 mg/kg (A549 [13]): 80.5%; inhibition in vivo at 15 mg/kg (A549 [14]): 68.3%; inhibition (A549 [15]): Dose-dependent effect; inhibition in vivo at 5 mg/kg (A549 [16]): 31.2%; fold change (FC) (A549 [17]): 0.0011; Activity (A549 [18]): Active; Activity [19]: Non-Toxic; MTD at 336 h [24]: 100 mg/kg; Activity [25]: Non-Toxic; inhibition in vivo at 10 mg/kg (A549 [20]): 63.9%; fold change (FC) (A549 [21]): 0.1571
